In the library only some 1.9% were active in any assay of this set; here they are far more common.
HSV augment: enhancers of HSV replication in host cells, fold increase, host cell viability. HSV replication augmentation in cells. maximum fold increase. 0.005% of 220,000 active; in the data active = maximum fold increase above about 1.5; inconclusive = no clear call, values can overlap the other calls; tested in PC3 cells
b-catenin transl: modulators of beta-catenin nuclear translocation, primary screen, imaging, HeLa cells, immunofluorescence, high-content; nuclear translocation activity, % at 5 µM; 0.3% of 190,000 active; AID 1665, 2009;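 active = nuclear translocation activity above 50% at 5 µM, with a well cell count of 50 or more; inconclusive = wells under 50 cells across six images, flagged as toxic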;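 note: per-cell ratio of nuclear to cytoplasmic median beta-catenin stain intensity; plate controls were DMSO negative control for no effect and GSK-3 inhibitor IX positive control for full effect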
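assay system = human HeLa cells, endogenous beta-catenin | times = compound treatment 24 h, 37°C, 5% CO2 | detection = Anti-beta-catenin immunofluorescence on PFA-fixed, Triton-permeabilized cells, DAPI nuclei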
Autophagy mod: autophagy modulators in MEF cells, primary screen, imaging, high-content, MEF GFP-LC3 | MEF GFP-LC3 puncta imaging; test concentration mostly 10 µM | calls only at 10 µM (by protocol) | 0.98% of 190,000 active | AID 463193, 2010;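 active = percentage of spot-positive cells more than 3 SD above its plate mean, without a fluorescence outlier flag or 80% toxicity; inconclusive = no clear call, values can overlap the other calls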;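 note: spot-positive cell cutoff set from DMSO-treated cells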
Furin inh: human furin inhibitors, primary screen, biochemical, fluorescence intensity; inhibition, % at 20 µM or 30 µM; purified furin, fluorogenic substrate cleavage; P09958; 0.061% of 220,000 active; in the data active = inhibition above about 25%
Target sequence (P09958 108-714 limits assumed): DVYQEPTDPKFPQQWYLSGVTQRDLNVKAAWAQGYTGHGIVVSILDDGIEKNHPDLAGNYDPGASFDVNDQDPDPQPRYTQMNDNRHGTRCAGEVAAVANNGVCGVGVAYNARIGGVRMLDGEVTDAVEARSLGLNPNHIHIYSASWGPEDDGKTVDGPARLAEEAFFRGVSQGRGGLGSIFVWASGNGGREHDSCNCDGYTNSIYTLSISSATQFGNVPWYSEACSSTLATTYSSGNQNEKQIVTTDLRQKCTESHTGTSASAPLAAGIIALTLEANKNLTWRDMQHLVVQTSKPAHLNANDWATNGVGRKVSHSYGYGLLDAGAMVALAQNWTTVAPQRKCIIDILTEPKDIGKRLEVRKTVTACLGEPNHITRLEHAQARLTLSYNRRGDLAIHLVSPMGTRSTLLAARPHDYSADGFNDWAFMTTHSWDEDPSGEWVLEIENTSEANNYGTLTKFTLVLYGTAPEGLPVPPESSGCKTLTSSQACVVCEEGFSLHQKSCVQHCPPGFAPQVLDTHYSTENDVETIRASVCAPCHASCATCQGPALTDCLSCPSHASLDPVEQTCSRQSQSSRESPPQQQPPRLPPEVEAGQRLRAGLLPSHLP
Insulin prom up: insulin promoter activators in MIN6 cells, imaging, high-content screening, mouse beta cells. z-score at 5 µM. MIN6 insulin promoter-GFP reporter; stronger effect = higher value. 0.3% of 190,000 active;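 active = z-score above 3 at 5 µM with at least 500 cells counted in the well; inconclusive = wells under 500 cells, flagged as cytotoxic or low count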
MT stabilize HCS: microtubule stabilizers in HeLa cells, primary screen, imaging, high-content imaging; HeLa tubulin immunostaining HCS, 24 h; share of cells brighter than vehicle mean+2SD; % tubulin-high responders, % at 10 µM; 0.83% of 200,000 active; AID 2205, 2009;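 active = plate Z-score above 3 for both tubulin-high and condensed-nucleus cell shares, with cell loss under 80%, at 10 µM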;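 note: anti alpha tubulin signal scored within the nucleus-defined area of each cell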
* hit, by the source's call; i = inactive; ? = inconclusive; nt = no result shown; + = active, no number.

SMILES	HSV augment	b-catenin transl	Autophagy mod	Furin inh	Insulin prom up	MT stabilize HCS
CC(C)N=C1NN=C(c2ccc(Cl)c(Cl)c2)CS1	i	-0.4	i	-4.5	0.66	3.4
Cc1cc(=O)n2c(C(=O)Nc3ccc(C(=O)OC(C)C)cc3)c(C(=O)Nc3ccccc3)sc2n1	i	-5.0	i	-18.8	-0.5	5.1
CCOC(=O)c1nn(-c2cccc(OC)c2)c2nc(Nc3ccccc3)cc(=O)n12	i	nt	+	-10.5	0.55	2.5
CCOc1ccc(NC(=O)CC2C(=O)NCCN2C(=O)c2ccc(Cl)cc2)cc1 (centres undefined)	i	-1.3	i	-21.8	-0.07	3.0
CCOC(=O)c1nn(-c2cccc(Cl)c2)c2nc(Nc3ccccc3)cc(=O)n12	i	nt	i	-9.4	0.84	3.0
COCCNC(=O)/C(C#N)=C/c1cc(Br)c(O)c(OC)c1	i	-1.4	i	-27.1	-0.07	5.0
CCOC(=O)C1CCN(C(=O)c2ccc(CNS(=O)(=O)c3ccc(OC)cc3)cc2)CC1	i	-0.3	+	-42.5	-0.24	2.7
OCC1(Cc2cccc(F)c2)CCN(Cc2ccc3cccc(F)c3n2)CC1	i	0.3	+	-28.2	nt	1.7
O=C(/C=C/c1ccc2c(c1)OCO2)Nc1cccnc1	i	7.2	i	-7.3	-0.17	4.2
Cc1cc(/C=C2\SC(=S)NC2=O)c(C)n1-c1ccccc1	i	-3.9	nt	-11.7	0.97	nt
COCCN(C(=S)Nc1cc(C)cc(C)c1)C(C)c1ccco1 (centres undefined)	i	-2.4	i	-22.3	-0.09	2.3
CCOC(=O)C1C(=O)C=C(/C=C/c2ccc(N(C)C)cc2)CC1c1ccccc1 (centres undefined)	?	-1.8	+	-20.2	9.81*	6.8
COC(=O)c1ccc2c(c1)C(C)(C)C(/C=C/c1ccc(O)cc1)=[N+]2C	i	41.2	i	17.6	?	41.0*
COc1cc(/C=C(/C(=O)c2cccs2)c2nc3ccccc3[nH]2)ccc1O	i	3.6	i	-2.7	-0.06	13.4
COC1CCN(Cc2cn(Cc3ccccc3)nc2-c2cc3ccccc3o2)CC1	i	-0.2	+	-17.9	-0.19	2.9
COc1ccc(OC)c2[nH]c(=O)c(CCNC(=O)c3cccs3)cc12	i	0.8	i	-25.6	-0.95	2.3
Nc1c(C(=O)Nc2ccc(S(=O)(=O)N3CCCC3)cc2)sc2nc3cc4c(cc3cc12)CCC4	nt	2.4	+	-12.0	1.59	27.8*
Cc1onc(-c2ccccc2)c1C(=O)Nc1sc2c(c1C#N)CCC(C)C2 (centres undefined)	i	0.5	i	-12.1	-0.31	27.2*
COc1ccc(Cn2cc(C(=O)c3ccccc3)c(=O)c3cc(OC)ccc32)cc1	nt	-1.7	i	-7.9	0.71	23.3
O=C(COc1ccccc1-c1ccccc1)N/N=C/c1ccc2ccccc2c1	i	131.0*	i	-9.9	nt	4.9
COc1ccc(C2=NOC(CNC(=O)c3ccccc3Br)C2)c(OC)c1 (centres undefined)	i	-0.5	nt	-20.7	-0.12	nt
COc1ccc(CNC(=O)C/C(C)=N/NC(=O)COc2ccc(C)cc2Br)cc1	i	145.9*	i	-29.0	-0.1	3.8
O=C(CCl)NC1CCCc2ccccc21 (centres undefined)	i	2.2	i	-7.5	1.36	4.1
Nc1cccc(C(=O)OCC(=O)Nc2cccc3c2C(=O)c2ccccc2C3=O)c1	i	nt	+	-2.4	-0.14	3.3
CCn1c(SCC(=O)Nc2cc(C)on2)nc2sc3c(c2c1=O)CCCC3	nt	-1.5	+	-22.0	0.32	3.1
SMILES	HSV augment	b-catenin transl	Autophagy mod	Furin inh	Insulin prom up	MT stabilize HCS
CNC(=O)NC(=O)CSc1nnc(C(F)(F)F)n1C	i	-4.8	i	-16.0	-0.53	2.1
Cc1cccc(/N=C/C2=C(O)CC(C)(C)CC2=O)n1	i	0.4	nt	45.7*	-0.27	nt
CCOC(=O)/C(=C\c1ccccc1)C(=O)c1cc(C(C)=O)c(Nc2ccccc2)s1	i	nt	+	-6.7	0.71	7.1
COc1cc(/C=C/c2ccc(O)cc2)cc(OC)c1	i	1.3	nt	nt	-0.16	nt
CCC(=O)OCC(=O)c1c(N)n(Cc2ccccc2)c(=O)n(C)c1=O	i	-2.7	i	-11.6	3.29*	1.4
O=S(=O)(c1ccc2nc(-c3ccccc3)[nH]c2c1)N1CCN(c2ccc(Cl)cc2)CC1	i	-2.9	i	-15.8	-0.44	16.0*
OCCC1CN(Cc2cn[nH]c2C2CCCCC2)CCN1C1CCCCC1 (centres undefined)	i	-0.3	i	-1.3	-0.06	3.2
COc1ccc(-c2[nH]n(-c3ccc([N+](=O)[O-])cc3)c(=O)c2C=NCc2ccc(F)cc2)cc1	i	-1.0	+	-1.6	-0.15	5.8
Cc1cc(N=CC2=C(O)CC(C)(C)CC2=O)no1	i	-4.9	i	45.7*	0.01	3.3
O=C(CCN1CCC(c2ccc(Cl)s2)=N1)c1ccc(Cl)s1	i	-1.5	nt	-7.5	0.62	nt
NNC(=O)CCn1c2ccccc2c2ccccc21	i	0.0	i	-17.6	-0.31	4.5
O=C1CSC(=S)N1/N=C/c1ccc(Cl)c([N+](=O)[O-])c1	i	-1.8	nt	-5.5	0.37	nt
O=C1CC(c2ccc(F)cc2)CC2=C1C(c1ccc([N+](=O)[O-])o1)Nc1ccccc1N2 (centres undefined)	i	-2.5	nt	10.4	-0.85	nt
CC1CCCN(C(=O)CSc2nc3ncccc3[nH]2)C1 (centres undefined)	i	-0.6	+	-3.6	1.02	3.9
Clc1ccc(-c2nnc3n2CCCC3)cc1Cl	i	-0.8	i	-19.9	-0.15	1.9
CC(=O)Nc1cccc(NC(=O)CSc2ccc(-c3cccnc3)nn2)c1	i	0.6	+	-11.3	0.36	1.6
Cc1cc(C(F)(F)F)n(-c2nc(C(=O)NN)cs2)n1	i	-1.8	i	-21.4	0.06	5.6
Cc1cc(Nc2nn(C)c(N)c2C#N)ccc1F	i	1.5	i	-19.6	6.01*	4.0
CCOc1cc(CNc2ccc(N3CCOCC3)cc2)cc(Br)c1OCC	i	0.7	i	-3.1	-0.59	5.1
COc1ccc(C2NC(=S)NC(C)=C2C(=O)Nc2ccccn2)cc1OC (centres undefined)	i	-1.7	+	-13.0	-0.64	4.7
Cc1nn(-c2ccccc2)c(C)c1/C=N/NC(=O)c1cc(-c2ccc(Cl)s2)[nH]n1	i	119.4*	i	-15.0	-0.03	15.5*
Cc1ccc2[nH]c(=O)c(CN(CCCN(C)C)C(=O)Nc3ccc(F)cc3)cc2c1	i	0.1	i	-11.7	-0.05	2.6
